Tests used:
Mu-type opioid receptor = Mu-type opioid receptor (Rattus norvegicus, UniProt P33535); experiment: Displacement of [3H]DAMGO from mu opioid receptor in rat brain membrane; type: cell membranes
In short: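 Wistar rat brain membranes (cerebellum removed) in 50 mM Tris–HCl, pH 7.4. [³H]DAMGO at 0.5 nM with varying peptide concentrations for 1 h at 25 °C in a rotating incubator. Stopped by vacuum filtration through GF/C filters, washed three times with ice-cold buffer, then scintillation counted. Nonspecific binding taken with naloxone. Duplicates, repeated at least three times; Ki derived.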

Mu-opioid receptor = Mu-opioid receptor (Cavia porcellus, UniProt Q8CGM4); experiment: Agonist activity at mu opioid receptor in guinea pig ileum assessed as inhibition of electrically-stimulated contraction; type: functional, tissue-based
Chain of Mu-opioid receptor (Q8CGM4 whole entry): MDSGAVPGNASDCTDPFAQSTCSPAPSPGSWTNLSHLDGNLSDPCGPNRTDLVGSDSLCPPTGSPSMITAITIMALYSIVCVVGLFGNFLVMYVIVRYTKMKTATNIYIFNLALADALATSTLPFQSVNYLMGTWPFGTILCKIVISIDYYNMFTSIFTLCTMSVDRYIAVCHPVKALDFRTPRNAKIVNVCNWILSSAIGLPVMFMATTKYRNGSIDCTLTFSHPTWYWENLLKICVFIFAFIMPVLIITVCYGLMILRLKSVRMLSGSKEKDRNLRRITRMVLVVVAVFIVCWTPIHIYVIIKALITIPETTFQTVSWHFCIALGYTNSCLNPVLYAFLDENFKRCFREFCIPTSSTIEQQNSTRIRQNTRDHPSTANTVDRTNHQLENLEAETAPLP
In short: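 Guinea pig ileum in a 10-ml bath of Krebs–Henseleit solution at 37 °C, aerated with 95% O₂/5% CO₂. Twitches evoked by 0.1-Hz, 50-V, 0.5-ms rectangular pulses; isometric recording. […] Arithmetic mean of five to eight measurements.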

[1] = target: Delta-type opioid receptor (Mus musculus, UniProt P32300); experiment: Agonist activity at delta opioid receptor in mouse vas deferens assessed as inhibition of electrically-stimulated contraction; type: functional, tissue-based
Chain of Delta-type opioid receptor (Mus musculus, UniProt P32300) (P32300 whole entry): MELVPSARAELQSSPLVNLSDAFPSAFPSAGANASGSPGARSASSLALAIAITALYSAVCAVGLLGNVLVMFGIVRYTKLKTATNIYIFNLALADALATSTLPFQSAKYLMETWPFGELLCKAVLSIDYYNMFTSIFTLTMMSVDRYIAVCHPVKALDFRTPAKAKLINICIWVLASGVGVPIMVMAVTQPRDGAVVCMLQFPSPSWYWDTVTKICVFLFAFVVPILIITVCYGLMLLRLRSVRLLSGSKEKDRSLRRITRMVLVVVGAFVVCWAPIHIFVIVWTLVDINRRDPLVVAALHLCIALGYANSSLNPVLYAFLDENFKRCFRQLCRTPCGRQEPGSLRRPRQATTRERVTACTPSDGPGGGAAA
In short: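 Mouse vas deferens held at 36 °C in aerated (95% O₂/5% CO₂) Krebs–Henseleit, 10-ml bath. Pulse pairs (1-ms width, 100 ms apart, 9 V/cm supramaximal) repeated every 10 s; isometric twitch recording.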

[2] = Selectivity ratio of IC50 for guinea pig ileum to IC50 for mouse vas deferens assay; type: tissue-based
Rattus norvegicus = organism: Rattus norvegicus; experiment: Selectivity ratio of Ki for delta opioid receptor to Ki for mu opioid receptor in rat brain membrane; type: cell membranes
[3] = target: Delta-type opioid receptor (Rattus norvegicus, UniProt P33533); experiment: Displacement of [3H]DPDPE from delta opioid receptor in rat brain membrane; type: cell membranes
Chain of Delta-type opioid receptor (Rattus norvegicus, UniProt P33533) (P33533 whole entry): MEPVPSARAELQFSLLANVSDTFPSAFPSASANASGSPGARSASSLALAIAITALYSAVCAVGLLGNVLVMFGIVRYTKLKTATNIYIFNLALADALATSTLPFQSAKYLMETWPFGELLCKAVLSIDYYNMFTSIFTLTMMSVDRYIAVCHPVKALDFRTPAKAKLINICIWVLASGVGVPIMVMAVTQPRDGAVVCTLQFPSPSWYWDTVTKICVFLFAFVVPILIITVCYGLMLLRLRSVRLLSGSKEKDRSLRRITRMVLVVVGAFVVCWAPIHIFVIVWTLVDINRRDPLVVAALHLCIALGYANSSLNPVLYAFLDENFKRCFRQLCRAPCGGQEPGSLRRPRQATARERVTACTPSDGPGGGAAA
In short: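 Wistar rat brain membranes (cerebellum removed) in 50 mM Tris–HCl, pH 7.4. [³H]DPDPE at 1 nM with varying peptide concentrations for 3 h at 25 °C in a rotating incubator. GF/C vacuum filtration, three ice-cold buffer washes, scintillation counting. Naloxone defined nonspecific binding. Duplicates, repeated at least three times; Ki calculated.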

Chain of Mu-type opioid receptor (P33535 whole entry): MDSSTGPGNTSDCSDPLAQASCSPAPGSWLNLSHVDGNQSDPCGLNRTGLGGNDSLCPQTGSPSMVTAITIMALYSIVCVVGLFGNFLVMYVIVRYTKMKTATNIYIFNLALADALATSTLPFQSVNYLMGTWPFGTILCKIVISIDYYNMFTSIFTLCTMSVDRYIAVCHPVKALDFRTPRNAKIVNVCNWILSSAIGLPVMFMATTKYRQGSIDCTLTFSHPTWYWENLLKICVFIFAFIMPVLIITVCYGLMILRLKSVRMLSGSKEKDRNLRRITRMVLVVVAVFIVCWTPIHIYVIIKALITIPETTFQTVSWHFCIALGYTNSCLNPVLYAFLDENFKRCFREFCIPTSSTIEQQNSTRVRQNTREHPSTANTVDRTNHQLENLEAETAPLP

Row | Compound | Ki (Mu-type opioid receptor) [µM] | IC50 (Mu-opioid receptor) [µM] | IC50 [1] [µM] | IC50 ratio (guinea pig ileum / mouse vas deferens) [2] | Ratio Ki (Rattus norvegicus) | Ki [3] [µM]
1 | CNC(=O)[C@H](Cc1ccccc1)NC(=O)[C@H](Cc1ccccc1)NC(=O)[C@@H]1CCCN1C(=O)[C@@H](N)Cc1ccc(O)cc1 | 0.0292 | 0.136 | 0.0546 | 2.5 | 290 | 8.47
2 | COC(=O)[C@H](Cc1ccccc1)NC(=O)[C@H](Cc1ccccc1)NC(=O)[C@@H]1CCCN1C(=O)[C@@H](N)Cc1ccc(O)cc1 | 0.00907 | 0.0421 |  | 1.1 | > 1100 | > 10
3 | CN(C)C(=O)[C@H](Cc1ccccc1)NC(=O)[C@H](Cc1ccccc1)NC(=O)[C@@H]1CCCN1C(=O)[C@@H](N)Cc1ccc(O)cc1 | 0.273 | 1.81 | 2.72 | 0.66 | > 36.7 | > 10
4 | CC(C)(C)OC(=O)[C@H](Cc1ccccc1)NC(=O)[C@H](Cc1ccccc1)NC(=O)[C@@H]1CCCN1C(=O)[C@@H](N)Cc1ccc(O)cc1 | 0.0503 | 3 | 0.0741 | 40.5 | 4.9 | 0.247
5 | NNC(=O)[C@H](Cc1ccccc1)NC(=O)[C@H](Cc1ccccc1)NC(=O)[C@@H]1CCCN1C(=O)[C@@H](N)Cc1ccc(O)cc1 | 0.00935 | 0.132 |  | 0.71 | > 1070 | > 10
6 | N[C@@H](Cc1ccc(O)cc1)C(=O)N1CCC[C@H]1C(=O)N[C@@H](Cc1ccccc1)C(=O)N[C@H](CO)Cc1ccccc1 | 0.00634 | 0.0293 | 0.0292 | 1 | > 1580 | > 10
7 | CCOC(=O)[C@H](Cc1ccccc1)NC(=O)[C@H](Cc1ccccc1)NC(=O)[C@@H]1CCCN1C(=O)[C@@H](N)Cc1ccc(O)cc1 | 0.015 | 0.0644 | 0.0638 | 1 | 196 | 2.94

Source: ChEMBL document CHEMBL1150405, “Structure-activity study of endomorphin-2 analogs with C-terminal modifications by NMR spectroscopy and molecular modeling” (Bioorg Med Chem, 2008)
